# CSN deneddyl inh – inhibitors of CSN-mediated cullin deneddylation, primary screen, biochemical, fluorescence polarization, uHTS; 0.38% of 360,000 active; inhibition, % at 12.5 µM; Purified CSN, SCF-Nedd8-OG deneddylation; COP9 signalosome complex subunit 5 (Homo sapiens), Q92905;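 active = pattern-corrected inhibition above about 35%, with an unprinted fluorescence ratio check between 0.5 and 1.5, limit read from the data, passing the limit was not always enough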;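 also: 0% = enzyme with substrate and 100% = substrate without enzyme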
# Target sequence (Q92905 whole entry, looked up, one chain of several): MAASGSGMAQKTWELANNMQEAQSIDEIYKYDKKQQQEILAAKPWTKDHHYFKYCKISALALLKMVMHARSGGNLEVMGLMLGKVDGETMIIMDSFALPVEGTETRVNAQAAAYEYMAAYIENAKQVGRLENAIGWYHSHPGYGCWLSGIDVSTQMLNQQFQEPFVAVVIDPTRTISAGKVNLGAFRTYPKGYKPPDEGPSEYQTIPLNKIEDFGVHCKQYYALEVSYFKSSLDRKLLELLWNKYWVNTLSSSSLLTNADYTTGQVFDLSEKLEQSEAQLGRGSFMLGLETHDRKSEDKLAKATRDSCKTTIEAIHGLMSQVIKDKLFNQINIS
#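 Assay system: purified human Csn5 enzyme expressed in HEK293T cells; measure: % inhibition; also added: SCFSkp2-Nedd8OG substrate at 10 nM final; technique: fluorescence polarization; times: reaction 90 min, room temperature; medium: Tris buffer pH 7.5, NaCl, DTT, Tween-20, trehalose, ovalbumin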
# PP1 counter – PP1-alpha phosphatase inhibitors, primary screen, counter-screen for PP5 inhibitor project, biochemical, fluorescence, OMFP substrate, single point; Serine/threonine-protein phosphatase PP1-alpha catalytic subunit (Homo sapiens), P62136; purified PP1alpha; inhibition, % at 6.7 µM; 0.9% of 320,000 active; AID 2235, 2010;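 active = inhibition above the mean inhibition of all tested compounds plus 3 SD, computed separately for each screening campaign, cut at about 15% in these data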
# Rpn11 block – Rpn11 (PSMD14) deubiquitinase inhibitors, primary screen, biochemical, fluorescence polarization, uHTS. inhibition, % at 20 µM. 0.59% of 360,000 active. human 26S proteasome, Ub4-pepOG fluorescence polarization; 20S core pre-blocked with epoxomicin. AID 588493, 2011;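 active = inhibition at 20 µM, scaled to each plate's controls, above about 33%, limit read from the data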
# TPT1 inh – Candida albicans TPT1 enzyme inhibitors, primary screen, biochemical, fluorescence polarization; tRNA 2'-phosphotransferase TPT1 (Candida albicans SC5314); recombinant caTPT1, FP RNA substrate dephosphorylation; inhibition, % at 5 µM; 0.81% of 300,000 active;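 active = inhibition above the mean of all tested compounds plus 3 SD, set per screening campaign, cut at about 24% in these data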;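 also: plate controls were DMSO alone for no effect and ferristatin control at 100 nM for full effect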
# NadD inh – inhibitors of S. aureus NadD, primary screen, biochemical, colorimetric, uHTS; AID 602399, 2012; Nicotinate-nucleotide adenylyltransferase NadD (Staphylococcus aureus N315); 0.78% of 360,000 active; purified NadD enzyme, colorimetric absorbance read-out; inhibition, % at 20 µM; in the data active = inhibition above about 26%
# HNF4A DNA FP – change in binding of human HNF4A to DNA, primary screen, biochemical, fluorescence polarization, FITC-DNA; activity change, % at 10 µM; 1 h; Hepatocyte nuclear factor 4-alpha (Homo sapiens), P41235; AID 1224865, 2016; 0.3% of 360,000 active; in the data active = activity change above about 30%, passing the limit was not always enough
# CSN5 deneddyl – Csn5 deneddylation inhibitors, confirmation, biochemical, fluorescence polarization, single concentration, SCF-Nedd8OG substrate. 62% of 540 active. inhibition, % at 16.6 µM. shares compounds with CSN deneddyl inh. Csn5 deneddylation of SCF-Nedd8OG, 90 min; in the data active = inhibition above about 50%;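 also: 0% = DMSO with enzyme and 100% = no enzyme wells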
# MMP2 cntr CSN – MMP-2 protease inhibition counter-screen, confirmation, counter-screen for CSN deneddylation inhibitor project, biochemical, fluorescence, single concentration; inhibition, % at 16.6 µM; recombinant MMP-2, FRET substrate fluorescence, 60 min; shares compounds with CSN deneddyl inh; 33% of 540 active;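 active = corrected plate-normalized z-score of 5 or more, or -5 or less, or inhibition of 15% or more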;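 also: plate controls were DMSO wells with enzyme for no effect and buffer wells lacking MMP-2 for full effect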
# Thrombin counter – blocks bovine thrombin in a CSN deneddylation counter-screen; 49% of 540 active; inhibition, % at 16.6 µM; bovine thrombin cleavage of Ub4-pepOG, fluorescence polarization; shares compounds with CSN deneddyl inh;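 active = inhibition at or above a set limit, with a fluorescence interference ratio between 0.5 and a set maximum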
# * = called active by the depositor; . = no result shown. Rows were chosen to be rich in hits. Some 2.7% of all compounds tested hit in one or more screens of this group.
SMILES,CSN deneddyl inh,PP1 counter,Rpn11 block,TPT1 inh,NadD inh,HNF4A DNA FP,CSN5 deneddyl,MMP2 cntr CSN,Thrombin counter
O=c1c2ccccc2nc(/C=C/c2ccc([N+](=O)[O-])o2)n1-c1ccc(O)cc1,50*,.,.,.,-1,177,65*,-1,46*
Clc1cccc(N2Cc3cc(-c4ccccc4)ccc3-n3nncc3C2)c1,69*,.,8,.,33*,-4,66*,14,25*
O=C(Cc1cccs1)N1Cc2ccccc2-n2nncc2C1,26,.,22,.,-3,1,.,.,.
O=C1CNC(c2ccccc2Cl)c2cc(Br)ccc2N1 (centres undefined),-2,1,5,-2,-11,1,.,.,.
CC(=O)N1Cc2cnnn2-c2ccccc2C1(C#N)Cc1ccccc1 (centres undefined),4,.,4,.,6,-7,.,.,.
Cc1cc(N(CCCl)CCCl)ccc1C=Cc1ccncn1,41*,.,.,.,3,67*,53*,-23,37*
CC(Cc1ccc(O)cc1)NCC(O)c1ccc(O)c(O)c1 (centres undefined),18,.,4,.,13,-25,.,.,.

# Source: PubChem
